Data published in ChEMBL document CHEMBL1909618, “Non-steroidal dissociated glucocorticoid agonists: indoles as A-ring mimetics and function-regulating pharmacophores” (Bioorg Med Chem Lett, 2011).

Experiments:
[1] = target: T1, Mineralocorticoid receptor (Homo sapiens, UniProt P08235); assay: Displacement of tetramethylrhodamine-labeled Dexamethasone from human recombinant mineralocorticoid receptor expressed in baculovirus infected insect cells by fluorescence polarization assay
T1 sequence (P08235 whole entry): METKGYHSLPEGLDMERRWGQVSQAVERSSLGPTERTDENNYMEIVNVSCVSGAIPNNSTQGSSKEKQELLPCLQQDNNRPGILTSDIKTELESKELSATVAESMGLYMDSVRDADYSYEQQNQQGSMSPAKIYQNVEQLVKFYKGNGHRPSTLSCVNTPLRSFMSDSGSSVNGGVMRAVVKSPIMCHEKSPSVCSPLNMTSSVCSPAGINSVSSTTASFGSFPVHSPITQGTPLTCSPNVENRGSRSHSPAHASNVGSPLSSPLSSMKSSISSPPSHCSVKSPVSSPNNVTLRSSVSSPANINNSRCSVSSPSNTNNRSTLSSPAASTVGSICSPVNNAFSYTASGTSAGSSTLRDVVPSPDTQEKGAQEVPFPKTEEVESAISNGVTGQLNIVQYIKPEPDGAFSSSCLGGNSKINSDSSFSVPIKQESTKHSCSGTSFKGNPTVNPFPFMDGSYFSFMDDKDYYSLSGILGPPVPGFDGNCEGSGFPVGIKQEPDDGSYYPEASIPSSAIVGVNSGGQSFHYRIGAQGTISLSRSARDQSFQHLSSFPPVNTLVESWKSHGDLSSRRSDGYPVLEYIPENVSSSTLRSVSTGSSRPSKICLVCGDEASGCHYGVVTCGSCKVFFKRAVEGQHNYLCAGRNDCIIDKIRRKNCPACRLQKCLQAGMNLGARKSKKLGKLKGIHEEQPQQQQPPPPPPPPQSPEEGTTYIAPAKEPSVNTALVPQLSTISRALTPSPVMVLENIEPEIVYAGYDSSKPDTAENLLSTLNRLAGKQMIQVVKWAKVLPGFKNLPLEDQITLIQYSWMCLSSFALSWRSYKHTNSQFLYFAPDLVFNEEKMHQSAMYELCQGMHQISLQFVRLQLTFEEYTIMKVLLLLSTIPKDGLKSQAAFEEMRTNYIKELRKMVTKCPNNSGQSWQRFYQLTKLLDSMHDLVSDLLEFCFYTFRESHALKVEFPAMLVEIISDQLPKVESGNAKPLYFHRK
Method in brief: (§1)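 Fluorescence polarization competition assays with recombinant human receptors in lysates of baculovirus-infected insect cells. Reactions contained 1% DMSO and ran 1 h at room temperature.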

Glucocorticoid receptor [2] = target: T2, Glucocorticoid receptor (Homo sapiens, UniProt P04150); assay: Agonist activity at glucocorticoid receptor in human HeLa cells transfected with luciferase gene linked to MMTV promoter assessed as luciferase transactivation activity; assay type: functional, cell-based
T2 sequence (P04150 whole entry): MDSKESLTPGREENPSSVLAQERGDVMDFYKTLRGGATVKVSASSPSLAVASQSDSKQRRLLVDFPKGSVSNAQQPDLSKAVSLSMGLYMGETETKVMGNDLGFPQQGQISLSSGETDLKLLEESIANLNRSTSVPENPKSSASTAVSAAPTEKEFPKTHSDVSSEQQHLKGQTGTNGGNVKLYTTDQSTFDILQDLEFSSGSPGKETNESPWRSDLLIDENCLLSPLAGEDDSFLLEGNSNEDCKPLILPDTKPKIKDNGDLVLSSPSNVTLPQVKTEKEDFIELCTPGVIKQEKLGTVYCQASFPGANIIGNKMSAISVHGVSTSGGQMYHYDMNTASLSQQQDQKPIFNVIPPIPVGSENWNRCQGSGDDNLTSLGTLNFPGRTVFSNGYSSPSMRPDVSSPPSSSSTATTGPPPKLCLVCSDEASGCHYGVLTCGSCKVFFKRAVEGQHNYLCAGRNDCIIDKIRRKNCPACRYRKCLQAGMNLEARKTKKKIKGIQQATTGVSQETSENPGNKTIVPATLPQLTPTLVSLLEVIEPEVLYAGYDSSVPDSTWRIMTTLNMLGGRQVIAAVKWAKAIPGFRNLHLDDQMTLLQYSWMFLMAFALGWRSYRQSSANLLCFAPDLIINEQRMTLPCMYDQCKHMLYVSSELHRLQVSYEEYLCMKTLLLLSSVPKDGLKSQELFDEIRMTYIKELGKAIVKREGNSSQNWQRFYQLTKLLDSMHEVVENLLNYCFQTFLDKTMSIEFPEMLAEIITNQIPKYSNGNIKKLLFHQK

Progesterone receptor = target: T3, Progesterone receptor (Homo sapiens, UniProt P06401); assay: Displacement of tetramethylrhodamine-labeled RU-486 from human recombinant progesterone receptor expressed in baculovirus infected insect cells by fluorescence polarization assay; method in brief: as §1
T3 sequence (P06401 whole entry): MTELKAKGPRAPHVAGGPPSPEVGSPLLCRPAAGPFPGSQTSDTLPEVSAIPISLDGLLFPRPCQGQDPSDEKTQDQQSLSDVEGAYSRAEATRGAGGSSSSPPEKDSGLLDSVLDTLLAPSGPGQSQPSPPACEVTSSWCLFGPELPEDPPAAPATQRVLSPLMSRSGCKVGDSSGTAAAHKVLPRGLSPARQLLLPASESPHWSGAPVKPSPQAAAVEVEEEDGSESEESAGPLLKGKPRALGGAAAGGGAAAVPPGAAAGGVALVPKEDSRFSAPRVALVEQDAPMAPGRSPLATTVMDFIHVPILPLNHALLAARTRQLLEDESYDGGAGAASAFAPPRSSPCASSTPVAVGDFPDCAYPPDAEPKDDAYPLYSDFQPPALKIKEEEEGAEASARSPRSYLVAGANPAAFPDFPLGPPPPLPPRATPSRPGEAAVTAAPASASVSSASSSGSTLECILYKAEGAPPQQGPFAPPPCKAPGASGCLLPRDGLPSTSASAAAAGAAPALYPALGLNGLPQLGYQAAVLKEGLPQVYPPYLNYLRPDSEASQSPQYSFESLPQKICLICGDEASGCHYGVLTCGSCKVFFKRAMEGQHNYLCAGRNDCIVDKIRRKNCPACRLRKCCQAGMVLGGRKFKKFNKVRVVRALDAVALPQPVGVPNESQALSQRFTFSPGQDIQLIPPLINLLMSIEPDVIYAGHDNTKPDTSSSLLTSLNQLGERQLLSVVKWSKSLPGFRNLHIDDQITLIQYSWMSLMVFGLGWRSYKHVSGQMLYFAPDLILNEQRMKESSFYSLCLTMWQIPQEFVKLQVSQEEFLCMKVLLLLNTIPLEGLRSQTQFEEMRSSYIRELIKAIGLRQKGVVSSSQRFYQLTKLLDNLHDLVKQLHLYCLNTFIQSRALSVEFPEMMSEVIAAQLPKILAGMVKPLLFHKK

Glucocorticoid receptor [3] = target: T2, Glucocorticoid receptor; assay: Displacement of tetramethylrhodamine-labeled Dexamethasone from human recombinant glucocorticoid receptor expressed in baculovirus infected insect cells by fluorescence polarization assay
Glucocorticoid receptor [4] = target: T2, Glucocorticoid receptor; assay: Transactivation activity of glucocorticoid receptor in HFF assessed as induction of aromatase activity by measuring beta-estradiol activity after 18 to 24 hrs by ELISA
[5] = target: T4, Glucocorticoid receptor (Homo sapiens) (UniProt P04150); assay: Agonist activity at glucocorticoid receptor in HFF assessed as inhibition of IL1-induced IL-6 production after 18 to 24 hrs relative to Dexamethasone; assay type: functional
T4 sequence (whole entry): T2 sequence (P04150 whole entry)
Method in brief: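 Human foreskin fibroblasts stimulated with IL-1 (1 ng/mL) in the presence of test compound, incubated at 37 °C for 18–24 h. IL-6 in the culture medium was quantified by electrochemiluminescence, DELFIA or ELISA. IC50 and % maximal efficacy were reported.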

[6] = target: T4, Glucocorticoid receptor (Homo sapiens); assay: Agonist activity at glucocorticoid receptor in human HeLa cells transfected with luciferase gene linked to MMTV promoter assessed as luciferase transactivation activity relative to Dexamethasone; assay type: functional, cell-based
Method in brief: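 HeLa cells stably carrying an MMTV-luciferase construct were exposed to compound for 6 h at 37 °C, 5% CO2. Cells were then lysed and luminescence read with a Steady-Glo reagent. EC50 and % maximal efficacy were reported.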

[7] = target: T4, Glucocorticoid receptor (Homo sapiens); assay: Transactivation activity of glucocorticoid receptor in HFF assessed as induction of aromatase activity by measuring beta-estradiol activity after 18 to 24 hrs by ELISA relative to Dexamethasone
Glucocorticoid receptor [8] = target: T2, Glucocorticoid receptor; assay: Agonist activity at glucocorticoid receptor in HFF assessed as inhibition of IL1-induced IL-6 production after 18 to 24 hrs; assay type: functional
Homo sapiens [9] = species: Homo sapiens; assay: Selectivity ratio of IC50 for human recombinant glucocorticoid receptor to IC50 for human recombinant progesterone receptor
Homo sapiens [10] = species: Homo sapiens; assay: Selectivity ratio of IC50 for human recombinant glucocorticoid receptor to IC50 for human recombinant mineralocorticoid receptor

## COc1ccc(F)cc1C(C)(C)C[C@@](O)(Cc1cc2cc(C#N)ccc2[nH]1)C(F)(F)F
[1]
  IC50: 45 nM
Glucocorticoid receptor [2]
  EC50: 36 nM
Progesterone receptor
  IC50: 155 nM
Glucocorticoid receptor [3]
  IC50: 1 nM
Glucocorticoid receptor [4]; read-out: EC50
  EC50: 6 nM
[5]
  Efficacy: 90%
[6]
  Efficacy: 10%
[7]
  Efficacy: 71%
Glucocorticoid receptor [8]
  IC50: 3 nM

## COc1ccc(F)cc1C(C)(C)CC(O)(Cc1cc2c(C#N)cccc2[nH]1)C(F)(F)F (racemic)
Homo sapiens [9]
  Ratio IC50: 90
[1]
  IC50: 225 nM
Progesterone receptor
  IC50: 440 nM
Glucocorticoid receptor [3]
  IC50: 5 nM
Glucocorticoid receptor [4]; read-out: EC50
  EC50: 21 nM
[5]
  Efficacy: 91%
[7]
  Efficacy: 91%
Glucocorticoid receptor [8]
  IC50: 8 nM

## CCc1cccc2[nH]c(CC(O)(CC(C)(C)c3cc(F)ccc3OC)C(F)(F)F)cc12 (racemic)
Homo sapiens [9]
  Ratio IC50: 30
[1]
  IC50: 790 nM
Progesterone receptor
  IC50: 1000 nM
Glucocorticoid receptor [3]
  IC50: 28 nM
Glucocorticoid receptor [4]
  EC50: Not Active
[5]
  Efficacy: 90%
[7]
  Efficacy: 49%
Glucocorticoid receptor [8]
  IC50: 88 nM

## COc1ccc(F)cc1C(C)(C)CC(O)(Cc1cc2cc(C#N)ccc2[nH]1)C(F)(F)F (racemic)
Homo sapiens [9]
  Ratio IC50: 100
[1]
  IC50: 415 nM
Progesterone receptor
  IC50: 815 nM
Glucocorticoid receptor [3]
  IC50: 8 nM
Glucocorticoid receptor [4]; read-out: EC50
  EC50: 28 nM
Homo sapiens [10]
  Ratio IC50: 50
[5]
  Efficacy: 89%
[7]
  Efficacy: 81%
Glucocorticoid receptor [8]
  IC50: 11 nM

## COc1ccc(F)cc1C(C)(C)CC(O)(Cc1cc2ccc(C#N)cc2[nH]1)C(F)(F)F (racemic)
Homo sapiens [9]
  Ratio IC50: 30
[1]
  IC50: 435 nM
Progesterone receptor
  IC50: 395 nM
Glucocorticoid receptor [3]
  IC50: 14 nM
Glucocorticoid receptor [4]; read-out: EC50
  EC50: 113 nM
Homo sapiens [10]
  Ratio IC50: 30
[5]
  Efficacy: 91%
[7]
  Efficacy: 98%
Glucocorticoid receptor [8]
  IC50: 14 nM

## CC(C)(CC(O)(Cc1cc2ccccc2[nH]1)C(F)(F)F)c1cccc2c1OCC2 (racemic)
[1]
  IC50: 400 nM
Progesterone receptor
  IC50: 225 nM
Glucocorticoid receptor [3]
  IC50: 19 nM
Glucocorticoid receptor [4]; read-out: EC50
  EC50: 311 nM
[5]
  Efficacy: 83%
[7]
  Efficacy: 103%
Glucocorticoid receptor [8]
  IC50: 10 nM

## CC(C)(CC(O)(Cc1cc2ccccc2[nH]1)C(F)(F)F)c1cc(F)cc2c1OCC2 (racemic)
[1]
  IC50: 265 nM
Progesterone receptor
  IC50: 255 nM
Glucocorticoid receptor [3]
  IC50: 8 nM
Glucocorticoid receptor [4]; read-out: EC50
  EC50: 125 nM
[5]
  Efficacy: 90%
[7]
  Efficacy: 98%
Glucocorticoid receptor [8]
  IC50: 21 nM

## Cc1cc2c(c(C(C)(C)CC(O)(Cc3cc4ccccc4[nH]3)C(F)(F)F)c1)OCC2 (racemic)
[1]
  IC50: 240 nM
Progesterone receptor
  IC50: 145 nM
Glucocorticoid receptor [3]
  IC50: 10 nM
Glucocorticoid receptor [4]; read-out: EC50
  EC50: 16 nM
[5]
  Efficacy: 95%
[7]
  Efficacy: 105%
Glucocorticoid receptor [8]
  IC50: 7 nM

## CC(C)(CC(O)(Cc1cc2ccccc2[nH]1)C(F)(F)F)c1cc(Br)cc2c1OCC2 (racemic)
[1]
  IC50: 585 nM
Progesterone receptor
  IC50: 415 nM
Glucocorticoid receptor [3]
  IC50: 32 nM
Glucocorticoid receptor [4]; read-out: EC50
  EC50: 45 nM
[5]
  Efficacy: 88%
[7]
  Efficacy: 99%
Glucocorticoid receptor [8]
  IC50: 16 nM

## CC(C)(CC(O)(Cc1cc2ccccc2[nH]1)C(F)(F)F)c1cc(C#N)cc2c1OCC2 (racemic)
Homo sapiens [9]
  Ratio IC50: 50
[1]
  IC50: 405 nM
Progesterone receptor
  IC50: 710 nM
Glucocorticoid receptor [3]
  IC50: 15 nM
Glucocorticoid receptor [4]; read-out: EC50
  EC50: 356 nM
[5]
  Efficacy: 65%
[7]
  Efficacy: 55%
Glucocorticoid receptor [8]
  IC50: 104 nM

## CC(C)(CC(O)(Cc1cc2ccccc2[nH]1)C(F)(F)F)c1cc(S(C)(=O)=O)cc2c1OCC2 (racemic)
Homo sapiens [9]
  Ratio IC50: > 300
[1]
  IC50: 610 nM
Glucocorticoid receptor [2]
  EC50: > 2000 nM
Progesterone receptor
  IC50: > 2000 nM
Glucocorticoid receptor [3]
  IC50: 6 nM
Homo sapiens [10]
  Ratio IC50: 100
[5]
  Efficacy: 84%
[6]
  Efficacy: 20%
Glucocorticoid receptor [8]
  IC50: 100 nM
